Sampled rows, rich in hits. Any-hit rate of the full collection: about 4.9%.
STAT1 blocker: STAT1 signaling inhibitors, primary screen, cell-based, HTS, luciferase reporter; NIH 3T3 STAT1-luciferase reporter, IFN-gamma, luminescence; inhibition, % at 5.5 µM; 200,000 compounds, 0.35% hits; AID 920, 2007;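 active means inhibition above a set limit, the mean inhibition across all tested compounds plus 3 SD, cut at about 34% in these data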;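 further: 0% = IFN-gamma with DMSO and 100% = IFN-gamma with 300 µM nifuroxazide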
STAT3 inh: IL-6 driven STAT3 reporter inhibitors, primary screen, U3A cells, luciferase, luminescence, MLSCN library | AID 862, 2007 | inhibition, % at 5.5 µM | 190,000 compounds, 0.89% hits | IL-6 STAT3-luciferase reporter; host cell line lacks STAT1;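 active means inhibition above the mean inhibition across all screened compounds plus 3 SD, cut at about 44% in these data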;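 further: 0% = DMSO only wells and 100% = 100 µM nifuroxazide control wells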
APP 5'UTR act: activators of APP 5'UTR luciferase reporter, primary screen, SH-SY5Y cells. 190,000 compounds, 1% hits. SH-SY5Y APP 5'UTR luciferase reporter, luminescence; zero percent = DMSO vehicle wells. AID 1276, 2008. activation, % at 2 µM;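 active means activation above a set limit, based on mean plus 3 SD of controls, cut at about 140% in these data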
STAT3 act: IL-6 driven STAT3 reporter potentiators, primary screen, U3A cells, luciferase, luminescence, MLSCN library | IL-6 STAT3-luciferase reporter; 100% = signal with IL-6 EC80 alone | activation (% of control), % at 5.6 µM | 190,000 compounds, 0.91% hits | AID 871, 2007;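 active means activation above the screen-wide mean of compound activation plus 3 SD, cut at about 130% in these data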;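 further: 0% = background luminescence of wells with medium and substrate only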
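Assay system – human STAT1-deficient U3A cells with stable STAT3-luciferase reporter · Also added – IL-6 (33 ng/mL) · Schedule – compound 1 h, then IL-6 6 h at 37 °C · Technique – reporter luminescence signal · Evaluation – % activation versus median of IL-6-stimulated wells · Benchmarks – IL-6-only wells as 100% reference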
STAT1 activator: STAT1 signaling activators, primary screen, cell-based, HTS, luciferase reporter; NIH 3T3 STAT1-luciferase reporter, IFN-gamma, luminescence; 100% = IFN-gamma alone, no compound; activation (% of control), % at 5.5 µM; 200,000 compounds, 2.6% hits;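 active means activation above the screen-wide mean activation plus 3 SD, cut at about 130% in these data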;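 further: raw ratio to IFN-gamma control signal so 100% means no change and 0% no light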
NF-kB expr up: activators of NF-kB expression in neurons, primary screen, cell-based, HTS | 190,000 compounds, 1.6% hits | AID 1239, 2008 | human neuronal cells, NF-kB reporter expression; hits give high values | fold change at 12.5 µM; in the data active means fold change above about 3.3
Starred values were filed as active, the others as inactive; . = not tested or not shown.

SMILES | STAT1 blocker | STAT3 inh | APP 5'UTR act | STAT3 act | STAT1 activator | NF-kB expr up
Cc1ccc(C(=O)COC(=O)c2cccc(NC(=O)c3ccc([N+](=O)[O-])cc3[N+](=O)[O-])c2)cc1 | 43* | 46* | 164* | 65 | 61 | 3
Oc1ccc(CN2CCN(c3ccccc3)CC2)c2cccnc12 | 2 | -11 | 7 | 112 | 93 | 0.85
Cc1ccc(C2=NNC3(CCOC(C)(C)C3)S2)cc1 (configuration not stated) | -18 | 16 | 178* | 89 | 114 | 2.9
Cc1ccc2nsnc2c1NC(=O)c1ccc(-c2cc(Cl)ccc2Cl)o1 | -32 | 1 | 12 | 108 | 129* | 1.1
CCOC(=O)c1c(-c2ccc(OC)c(OC)c2)csc1NC(=O)C1CCCO1 (configuration not stated) | 13 | 32 | -9 | 77 | 88 | 0.64
COc1ccccc1-c1ccc(Nc2ccc(C(=O)N3CCOCC3)cc2)nn1 | -6 | 9 | 2 | 94 | 106 | 1.3
CN(C)S(=O)(=O)Oc1ccc(C(=O)Nc2cccc(C(F)(F)F)c2)cc1 | 13 | 23 | 26 | 86 | 87 | 0.91
CCC(=O)N1CCN(c2nc3ccccc3s2)CC1 | -32 | 11 | 51 | 92 | 129* | 1.8
COc1ccccc1OC(C)C(=O)Nc1nc(-c2ccc(S(=O)(=O)N3CCOCC3)cc2)cs1 (configuration not stated) | 5 | -6 | -10 | 108 | 95 | 0.87
Cc1nn(Cc2c(F)c(F)c(F)c(F)c2F)c(C)c1NC(=O)c1cccc(COc2ccccc2Cl)c1 | -4 | 32 | 151* | 76 | 104 | 2.1
Cn1cc(CN2CCc3c([nH]c4ccccc34)C2C(C)(C)C)cn1 (configuration not stated) | -1 | -32 | 0 | 133 | 99 | .
O=C(O)C1C2CCC(O2)C1C(=O)NCc1ccccc1Br (configuration not stated) | 2 | 10 | -17 | 97 | 96 | 1.1
C=CCNc1ncnc2c1[nH]c1ccc(C)cc12 | -43 | 34 | 179* | 74 | 139* | 4.5*
Cc1ccc(S(=O)(=O)N(CC(=O)N2CCCCC2)c2cccc(C)c2)cc1 | 4 | -7 | 0 | 108 | 96 | 0.94
Cc1ccc(N=Nc2c(C)[nH]n(C(N)=S)c2=O)cc1 | -41 | -30 | 48 | 126 | 137* | 2.6
COc1ccc(Nc2cc(C)c3ccccc3n2)cc1 | -37 | 13 | 85 | 95 | 132* | 2
CCN(CC)CCCN(C(=O)Cn1nnc(-c2ccc(OC)c(OC)c2)n1)C(C(=O)NC(C)(C)C)c1ccc(F)cc1 (configuration not stated) | 5 | -1 | 3 | 110 | 95 | 1.1
O=C(CC(=O)Nc1ccccn1)Nc1ccccn1 | 0 | -2 | 0 | 102 | 100 | 1.6
O=C(Nc1ccc(N2CCCCCC2)cc1)c1ccccc1Cl | -53 | -3 | 107 | 109 | 147* | 4.7*
Cc1cc(NC(=O)c2ccc(-c3ccccc3F)o2)no1 | -50 | 5 | 58 | 99 | 144* | 2
COc1ccc(/C=N/OC(=O)Nc2ccccc2OC)cc1 | -8 | 33 | 92 | 75 | 107 | 6.3*
O=C(Nc1nc2ccccc2[nH]1)C1CCCC1 | -44 | -4 | 89 | 107 | 136* | 0.93
O=C(NCCc1ccccc1)C(=O)Nc1ccc2c(c1)OCCO2 | -18 | 3 | 38 | 103 | 115 | 2.1
CCN(C)c1ccc(/C=N\n2nnnc2N)cc1 | -44 | 8 | 42 | 98 | 141* | 2.4
C/C(N)=C(/C#N)C(=O)CSc1nnc(-c2ccc(OC(F)F)cc2)o1 | -52 | -18 | 113 | 117 | 148* | 4.8*
SMILES | STAT1 blocker | STAT3 inh | APP 5'UTR act | STAT3 act | STAT1 activator | NF-kB expr up
O=C(Nc1ccc2nsnc2c1)NC1CCCCC1 | -34 | -8 | 92 | 107 | 131* | 3.8*
COc1ccc(-c2nc3cc(NC(=O)c4ccc5c(c4)OCO5)ccc3o2)cc1 | -8 | 20 | 21 | 87 | 107 | 1.4
CN1C/C(=C\c2ccc(N3CCOCC3)cc2)C(=O)/C(=C/c2ccc(N3CCOCC3)cc2)C1 | -1 | -4 | 4 | 108 | 101 | 1.1
COc1cc(C2C(C#N)=C(N)Oc3cc(N)ccc32)cc(OC)c1OC (configuration not stated) | -10 | -5 | -95 | 108 | 109 | 3.7*
CCOC(=O)c1cnn(-c2ccccn2)c1N | -24 | 12 | 47 | 94 | 122 | 1.8
Oc1ccc(Cl)cc1C1=NNC(c2ccc(Cl)cc2)C1 (configuration not stated) | -33 | -3 | 55 | 105 | 130* | 1.3
CCc1ccc(CNC(=O)Cn2nc(-c3ccc(C)cc3)ccc2=O)cc1 | 10 | -3 | -3 | 107 | 92 | 0.93
Cc1ccc(-c2nn(-c3cc(N4CCNCC4)ccc3[N+](=O)[O-])c(=O)c3ccccc23)cc1 | -1 | 2 | -12 | 105 | 100 | 0.91
Brc1ccc(-c2nnc(-c3cccnc3)c3conc23)cc1 | -2 | -37 | -7 | 134* | 102 | .
Cc1oncc1-c1csc(-c2ccccc2Cl)n1 | -46 | 15 | 22 | 95 | 143* | 1.3
CCOc1ncccc1C(=O)N1CCN(c2cccc(C)c2C)CC1 | 1 | -13 | -95 | 120 | 97 | 3.9*
O=C(Nc1ccccc1)c1ccc2snnc2c1 | -13 | 20 | -8 | 84 | 111 | 1.4
Cc1cc(C(=O)CSc2nnnn2C)c(C)n1-c1ccc2c(c1)OCCO2 | -41 | -15 | 33 | 118 | 138* | 2.2
CCOC(=O)CSc1nc2cc(OCC)ccc2cc1C#N | -24 | 13 | 168* | 95 | 124 | 2.2
C[C@@H]1CN(Cc2nc(-c3cccs3)no2)C[C@H](C)O1 | -8 | 2 | -6 | 102 | 105 | 1.6
COc1ccc(C(=O)n2c(-c3ccco3)nc3ccccc32)cc1 | -11 | -2 | -50 | 103 | 110 | 1.3
CC(=O)c1cnc(Nc2ccc(C)cc2)s1 | -43 | 8 | 41 | 98 | 137* | 1.7
Cc1ccsc1/C=N/NC(=O)c1c[nH]c2ccccc12 | -28 | -22 | 70 | 127 | 126 | 2.5
Cc1cc(C(=O)N2CCc3ccccc32)c2cc(F)ccc2n1 | -5 | -14 | 8 | 115 | 104 | 1.1
CCCCCCc1ccc(-c2ncc(N)cn2)cc1 | -42 | 3 | 70 | 100 | 139* | 4.4*
CCCCOC(=O)Nc1ccc(C(N)=O)cc1 | -22 | -9 | -7 | 108 | 120 | 1.5
O=S1(=O)C=C(Sc2nc3ccccc3s2)c2ccccc21 | 7 | -33 | -96 | 134* | 95 | 0.14
O=C(O)c1cc(N/N=C/C(Cl)=C/c2ccccc2)ccc1Cl | 59* | 51* | 120 | 62 | 45 | 0.96
